# HNF4A DNA FP: change in binding of human HNF4 alpha to DNA; P41235; HNF4a-FITC DNA binding, fluorescence polarization, 1 h; activity change, % at 10 µM; 0.3% of 360,000 active; in the data active = activity change above about 30%, passing the limit was not always enough
# ARFGAP1 inh: inhibitors of rat ARFGAP1 | Arfgap1-stimulated ARF1 GTP hydrolysis, GDP FP detection | 0.26% of 360,000 active | Q62848 | inhibition, % at 16.5 µM;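 active = inhibition above a per-plate limit, mean inhibition of low control wells plus 3 SD, cut at about 25% in these data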;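 note: 0% = DMSO wells with enzyme and 100% = wells lacking Arfgap1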
# Target sequence (Q62848 1-136 limits assumed): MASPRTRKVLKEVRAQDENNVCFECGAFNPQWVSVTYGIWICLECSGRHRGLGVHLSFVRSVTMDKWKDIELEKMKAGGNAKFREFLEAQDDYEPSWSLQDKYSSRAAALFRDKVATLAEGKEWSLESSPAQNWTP
#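 Material: rat Arfgap1 GAP domain (His6, aa 1-136), purified enzyme. Also added: human ARF1(Δ1-17)-GTP substrate. Compound dosing: 16.5 µM single point, 1.26% DMSO. Timing: enzyme reaction 120 min at 25 °C after 20 min preincubation. Signal: GDP detection by fluorescence polarization. Read-out basis: percent inhibition of GAP-stimulated GDP formation, scaled between DMSO and no-Arfgap1 medians.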
# ASAP1 GAP inh: blocks human ASAP1-stimulated Arf1 GTP hydrolysis | Q9ULH1 | inhibition, % at 16.5 µM | GDP FP detection | AID 624377 | 0.19% of 360,000 active; in the data active = inhibition above about 25%;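 note: 0% = vehicle with enzyme and substrate and 100% = no enzyme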
# CSN deneddyl inh: inhibitors of human CSN-mediated cullin deneddylation | inhibition, % at 12.5 µM | AID 651999 | Purified CSN, SCF-Nedd8-OG deneddylation, fluorescence polarization | Q92905 | 0.38% of 360,000 active;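 active = pattern-corrected inhibition above about 35%, with an unprinted fluorescence ratio check between 0.5 and 1.5, limit read from the data, passing the limit was not always enough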;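 note: 0% = enzyme with substrate and 100% = substrate without enzyme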
# Target sequence (Q92905 whole entry, looked up, one chain of several): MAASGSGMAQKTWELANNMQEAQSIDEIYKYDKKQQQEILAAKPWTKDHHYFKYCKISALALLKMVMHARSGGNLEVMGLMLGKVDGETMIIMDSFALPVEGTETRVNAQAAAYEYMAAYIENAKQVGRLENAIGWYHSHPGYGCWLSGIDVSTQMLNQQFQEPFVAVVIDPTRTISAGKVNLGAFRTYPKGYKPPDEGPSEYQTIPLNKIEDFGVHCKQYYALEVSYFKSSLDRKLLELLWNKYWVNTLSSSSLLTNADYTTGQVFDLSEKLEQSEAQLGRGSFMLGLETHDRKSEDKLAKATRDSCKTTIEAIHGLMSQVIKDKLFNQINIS
#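 Assay system: Purified human Csn5 enzyme expressed in HEK293T cells | Amount: Enzyme 0.24 nM | Measured by: Fluorescence polarization readout | Medium: Tris/NaCl/DTT buffer, pH 7.5 | Compound dosing: One concentration, 12.5 µM, 0.25% DMSO | Times: 90 min incubation of compound, enzyme and substrate at room temperature | Control set: no-enzyme wells high, enzyme-with-substrate wells low | Read-out: % inhibition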
# ASAP1 GAP conf: confirmation of human ASAP1 inhibitors; ASAP1-stimulated Arf1 GTPase, GDP fluorescence polarization; 37% of 620 active; inhibition, % at 16.5 µM; shares compounds with ASAP1 GAP inh;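 active = mean inhibition over triplicates exceeds the hit threshold derived for the earlier primary screening run, cut at about 25% in these data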
# Active calls of the source: *; / = no result given. A selection: hits, their analogues and other compounds. The true share with any hit is near 0.95%.
SMILES,HNF4A DNA FP,ARFGAP1 inh,ASAP1 GAP inh,CSN deneddyl inh,ASAP1 GAP conf
CCN(C(=S)NCc1ccccc1)c1cccc2ccccc12,-2,0,25*,-1,2
CCOC(=O)/C=C/c1cccc(C)c1O,0,-6,1,0,/
CCO[C@H]1OC(C(=O)Nc2ccccc2)=C[C@@H](c2csc3ccccc23)[C@@H]1CCCO,1,16,25*,6,19
CCCc1nc2c3ccccc3ccn2c1Cc1ccccc1OC,/,-11,0,/,/
CN1OC[C@@H]2CN(Cc3ccc4c(c3)OCO4)[C@H](c3ccc(-n4ccnc4)cc3)C[C@@H]21,/,11,-13,/,/
CC(O)(c1ccc(F)c(F)c1)c1nc(-c2ccccc2)cs1 (stereo not drawn),3,6,-2,0,/
COc1cc(/C=C2/SC(N)=NC2=O)ccc1Oc1ccc([N+](=O)[O-])cc1[N+](=O)[O-],0,-4,29*,1,49*
COc1ccc(C(=O)Nc2ccc3c(c2)C(=O)c2ccccc2C3=O)cc1OC,-13,5,27*,33,40*
COc1cccc(CNC(=O)[C@H]2CCCN2)c1,/,-11,2,/,/
Cc1cc([N+](=O)[O-])c(C)cc1-c1ccc(/C=N/NC(=O)c2cccnc2)o1,3,-3,25*,-5,21
Cc1ccc(NC(=O)COc2ccc(CCO)cc2-n2nc3ccccc3n2)cc1C,1,5,26*,3,-1
Oc1cccc(Nc2nc(-c3ccccc3)nc3ccccc23)c1,9,19,27*,-1,28*
Cc1ccc(NC(=O)c2ccc(NCCc3ccccc3)c([N+](=O)[O-])c2)cc1F,54*,7,-2,118,/
O=C1C=C(O)c2cccc(O)c2C1=O,-9,-4,0,9,/
Oc1oc(-c2ccccc2Br)nc1C=Nc1ccc(Br)cn1,3,8,51*,3,110*
COc1ccccc1C(=O)N1CCC2CCN(C(=O)c3ccccc3)C2C1 (stereo not drawn),/,9,-9,/,/
COc1ccc(OC)c(S(=O)(=O)NCC2CCN(C(=O)C(=O)c3cccs3)CC2)c1,/,-1,0,/,/
Cc1cc(C)cc(Nc2nc3ccccc3c(=O)[nH]2)c1,-1,4,-11,-6,/
N#Cc1ccc(S(=O)(=O)NCC2CCN(C(=O)C(=O)c3cc4ccccc4o3)CC2)cc1,/,-5,15,/,/
C=CCn1c(=O)/c(=C/c2ccc(Cl)cc2)s/c1=C(/C#N)c1nnc2n1CCCCC2,4,3,-4,2,/
COC(=O)C1C2CCCCC1C(=O)O2 (stereo not drawn),1,-8,-3,0,/
O=C(COC(=O)C1CC(=O)N(Cc2ccco2)C1)c1ccc(OC(=O)c2ccco2)cc1 (stereo not drawn),-18,-2,28*,25,4
COc1ccc(N=C2S/C(=C\c3ccco3)C(=O)N2CC(C)C)cc1,1,13,-10,7,/
CC(=O)c1ccc(CCCCc2ccc(C(C)=O)cc2)cc1,-3,-7,25*,-2,1
Nc1nn(-c2cccc(F)n2)cc1-c1ccc(Cl)cc1,-3,0,-8,-8,/
SMILES,HNF4A DNA FP,ARFGAP1 inh,ASAP1 GAP inh,CSN deneddyl inh,ASAP1 GAP conf
Cc1ccc(-c2csc(NC(=O)COc3ccc(N(C)S(=O)(=O)c4ccc(C)cc4)cc3)n2)cc1,-7,4,25*,-6,7
COc1cc(/C=C2\SC(c3ccc(C)cc3)=NC2=O)cc(OC)c1O,32,9,25*,27,36*
CCOc1cc(Br)cc(/C=C2\SC(=Nc3ccccc3)NC2=O)c1O,3,-3,-1,4,/
O=c1cc(-c2ccc(O)c(O)c2)oc2c1ccc1ccccc12,-7,10,25*,9,12
O=C(NCc1ccccc1)[C@@H]1CCCN1C(=O)[C@H]1CCCN1C(=O)c1cccc(F)c1,/,0,-6,/,/
O=C(N/N=C/C(Br)=C/c1ccccc1)c1ccc([N+](=O)[O-])cc1,-6,4,48*,6,78*
CC(=O)Nc1ccc(NC(=O)CCNC(=O)c2ccccc2Cl)cc1,0,-11,3,3,/
COc1ccc(S(=O)(=O)N2CCc3ccccc32)cc1C(=O)OCC(=O)c1c(N)n(C)c(=O)n(C)c1=O,3,11,26*,-1,4
NS(=O)(=O)c1ccc(N2N=C(c3ccccc3)CC2c2ccccc2Br)cc1 (stereo not drawn),2,9,2,3,/

# Assay outcomes deposited in PubChem by several laboratories.
